# Data taken from ChEMBL document CHEMBL1157190, “Design, synthesis, and anticonvulsant activity of N-phenylamino derivatives of 3,3-dialkyl-pyrrolidine-2,5-diones and hexahydro-isoindole-1,3-diones” (Bioorg Med Chem, 2008).
# Calls of active or inactive are those of the source. The rule behind the calls is not given here.
# System: Mus musculus
# Experiment: Neurotoxicity in ip dosed CF1 albino mouse after 0.5 hr by rotarod test
# Assay type: toxicity, organism-based
# Settings: in vivo
# Method in brief: (§1)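 CF-1 mice given 30, 100 or 300 mg/kg ip in 0.5% methylcellulose/water, examined at 0.5 and 4 h. Rotorod test: neurotoxicity is the inability to keep equilibrium on the rod for a given time. Value is the minimum dose giving motor impairment; a dash means none at 300 mg/kg.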
row,SMILES,Activity [mg/kg]
1,CC1(C)CC(=O)N(Nc2ccc(Cl)cc2Cl)C1=O,100
2,CCC1(C)CC(=O)N(Nc2ccc(Br)cc2)C1=O (stereo not given),300
3,CCC1(C)CC(=O)N(Nc2cccc(Cl)c2)C1=O (stereo not given),300

# System: Rattus norvegicus
# Experiment: Anticonvulsant activity in Sprague-Dawley rat assessed as protection against seizure at 30 mg/kg, po after 1 hr by maximal electroshock test
# Assay type: functional
# Settings: not given
# Method in brief: (§2)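 Male Sprague–Dawley rats; compound suspended in 0.5% methylcellulose/water and given orally at a fixed 30 mg/kg, four rats per time point. MES test run at 0.25, 0.5, 1, 2 and 4 h after dosing, with motor impairment checked in parallel. Read-out: number of rats of four protected.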
row,SMILES,Activity
1,O=C1C2CCCCC2C(=O)N1Nc1ccccc1 (stereo not given),inactive
2,CCC1(C)CC(=O)N(Nc2ccc(Br)cc2)C1=O (stereo not given),50%
3,CCC1(C)CC(=O)N(Nc2cccc(Cl)c2)C1=O (stereo not given),inactive

# System: Rattus norvegicus
# Experiment: Anticonvulsant activity in Sprague-Dawley rat assessed as protection against seizure at 30 mg/kg, po after 4 hrs by maximal electroshock test
# Assay type: functional
# Settings: not given
# Method in brief: as §2
row,SMILES,Activity
1,O=C1C2CCCCC2C(=O)N1Nc1ccccc1 (stereo not given),inactive
2,CC1(C)CC(=O)N(Nc2ccc(Cl)cc2Cl)C1=O,inactive
3,CCC1(C)CC(=O)N(Nc2ccc(Br)cc2)C1=O (stereo not given),25%
4,CCC1(C)CC(=O)N(Nc2cccc(Cl)c2)C1=O (stereo not given),inactive

# System: Rattus norvegicus
# Experiment: Anticonvulsant activity in Sprague-Dawley rat assessed as protection against seizure at 30 mg/kg, po after 0.25 hr by maximal electroshock test
# Assay type: functional
# Settings: not given
# Method in brief: as §2
row,SMILES,Activity
1,O=C1C2CCCCC2C(=O)N1Nc1ccccc1 (stereo not given),inactive
2,CCC1(C)CC(=O)N(Nc2ccc(Br)cc2)C1=O (stereo not given),75%

# System: Rattus norvegicus
# Experiment: Anticonvulsant activity in Sprague-Dawley rat assessed as protection against seizure at 50 mg/kg, po after 1 hr by subcutaneous pentylenetetrazole test
# Assay type: functional, organism-based
# Parameters: dose 50 mg/kg
# Settings: not given
# Method in brief: (§3)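 Male Sprague–Dawley rats dosed orally at 50 mg/kg as a 0.5% methylcellulose/water suspension, four animals per time point. Convulsant given subcutaneously at 0.25, 0.5, 1, 2 and 4 h after dosing; rotorod motor impairment assessed in parallel. Read-out: number of rats of four protected.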
row,SMILES,Activity
1,O=C1C2CCCCC2C(=O)N1Nc1ccccc1 (stereo not given),inactive
2,CCCC1(C)CC(=O)N(Nc2ccc(Cl)cc2Cl)C1=O (stereo not given),Active

# System: Mus musculus
# Experiment: Anticonvulsant activity in ip dosed CF1 albino mouse assessed as inhibition of subcutaneous pentylenetetrazole-induced electrical stimulus at 300 mg/kg after 4 hrs
# Assay type: functional, organism-based
# Parameters: dose 300 mg/kg
# Settings: not given
# Method in brief: (§4)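 Male CF-1 mice injected intraperitoneally at 30, 100 and 300 mg/kg, suspended in 0.5% methylcellulose/water. MES or subcutaneous pentylenetetrazole challenge at 0.5 and 4 h; selected compounds also at 1 or 2 h.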
row,SMILES,Activity
1,O=C1C2CCCCC2C(=O)N1Nc1ccccc1 (stereo not given),inactive
2,CCCC1(C)CC(=O)N(Nc2ccc(Cl)cc2Cl)C1=O (stereo not given),inactive

# System: Mus musculus
# Experiment: Anticonvulsant activity in ip dosed CF1 albino mouse assessed as inhibition of maximal electroshock-induced electrical stimulus after 4 hrs
# Assay type: functional
# Settings: not given
# Method in brief: as §4
row,SMILES,Activity [mg/kg]
1,CC1(C)CC(=O)N(Nc2ccc(Cl)cc2Cl)C1=O,100

# System: Mus musculus
# Experiment: Neurotoxicity in ip dosed CF1 albino mouse at 300 mg/kg after 4 hrs by rotarod test
# Assay type: toxicity, organism-based
# Parameters: dose 300 mg/kg, route intraperitoneal
# Settings: in vivo
# Method in brief: as §1
row,SMILES,Activity
1,O=C1C2CCCCC2C(=O)N1Nc1ccccc1 (stereo not given),Not Active
2,CCC1(C)CC(=O)NC1=O (stereo not given) [ETHOSUXIMIDE],Not Active
3,CCC1(C)CC(=O)N(Nc2ccc(Br)cc2)C1=O (stereo not given),Not Active
4,CCCC1(C)CC(=O)N(Nc2ccc(Cl)cc2Cl)C1=O (stereo not given),Not Active

# System: Rattus norvegicus
# Experiment: Anticonvulsant activity in Sprague-Dawley rat assessed as protection against seizure at 50 mg/kg, po after 2 hrs by subcutaneous pentylenetetrazole test
# Assay type: functional, organism-based
# Parameters: dose 50 mg/kg
# Settings: not given
# Method in brief: as §3
row,SMILES,Activity
1,O=C1C2CCCCC2C(=O)N1Nc1ccccc1 (stereo not given),inactive
2,CCCC1(C)CC(=O)N(Nc2ccc(Cl)cc2Cl)C1=O (stereo not given),inactive

# System: Mus musculus
# Experiment: Anticonvulsant activity in ip dosed CF1 albino mouse assessed as inhibition of maximal electroshock-induced electrical stimulus at 300 mg/kg after 4 hrs
# Assay type: functional, organism-based
# Parameters: dose 300 mg/kg
# Settings: not given
# Method in brief: as §4
row,SMILES,Activity
1,O=C1C2CCCCC2C(=O)N1Nc1ccccc1 (stereo not given),inactive
2,CCC1(C)CC(=O)NC1=O (stereo not given) [ETHOSUXIMIDE],inactive
3,CCC1(C)CC(=O)N(Nc2ccc(Br)cc2)C1=O (stereo not given),inactive
4,CCCC1(C)CC(=O)N(Nc2ccc(Cl)cc2Cl)C1=O (stereo not given),inactive

# System: Mus musculus
# Experiment: Neurotoxicity in ip dosed CF1 albino mouse at 300 mg/kg after 0.5 hr by rotarod test
# Assay type: toxicity, organism-based
# Parameters: dose 300 mg/kg, route intraperitoneal
# Settings: in vivo
# Method in brief: as §1
row,SMILES,Activity
1,O=C1C2CCCCC2C(=O)N1Nc1ccccc1 (stereo not given),Not Active
2,CCC1(C)CC(=O)NC1=O (stereo not given) [ETHOSUXIMIDE],Not Active
3,CCCC1(C)CC(=O)N(Nc2ccc(Cl)cc2Cl)C1=O (stereo not given),Not Active

# System: Rattus norvegicus
# Experiment: Anticonvulsant activity in Sprague-Dawley rat assessed as protection against seizure at 30 mg/kg, po after 2 hrs by maximal electroshock test
# Assay type: functional
# Settings: not given
# Method in brief: as §2
row,SMILES,Activity
1,O=C1C2CCCCC2C(=O)N1Nc1ccccc1 (stereo not given),inactive
2,CCC1(C)CC(=O)N(Nc2ccc(Br)cc2)C1=O (stereo not given),50%
3,CCC1(C)CC(=O)N(Nc2cccc(Cl)c2)C1=O (stereo not given),inactive

# System: not listed separately
# Experiment: Lipophilicity, log kw of compound by RP-HPLC
# Assay type: physicochemical
# Settings: not given
# Method in brief: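 RP-HPLC on a C18 end-capped column at room temperature, with UV detection at 214 nm and uracil as the unretained marker. Capacity factor k = (tr − t0)/t0, from the mean of three measurement sets. log k extrapolated to 100% water (log k = log kw − Sφ) to give log kw.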
row,SMILES,log K
1,O=C1C2CCCCC2C(=O)N1Nc1ccccc1 (stereo not given),1.937
2,CC1(C)CC(=O)N(Nc2ccc(Cl)cc2Cl)C1=O,2.179
3,CCC1(C)CC(=O)N(Nc2ccc(Br)cc2)C1=O (stereo not given),2.024
4,CCC1(C)CC(=O)N(Nc2cccc(Cl)c2)C1=O (stereo not given),2.183
5,CCCC1(C)CC(=O)N(Nc2ccc(Cl)cc2Cl)C1=O (stereo not given),2.647

# System: Rattus norvegicus
# Experiment: Neurotoxicity in po dosed Sprague-Dawley rat at 50 mg/kg by rotarod test
# Assay type: toxicity, organism-based
# Parameters: dose 50 mg/kg, route oral
# Settings: in vivo
# Method in brief: as §3
row,SMILES,Activity
1,O=C1C2CCCCC2C(=O)N1Nc1ccccc1 (stereo not given),Non-toxic
2,CCCC1(C)CC(=O)N(Nc2ccc(Cl)cc2Cl)C1=O (stereo not given),Non-toxic

# System: Mus musculus
# Experiment: Anticonvulsant activity in ip dosed CF1 albino mouse assessed as inhibition of subcutaneous pentylenetetrazole-induced electrical stimulus after 0.5 hr
# Assay type: functional
# Settings: not given
# Method in brief: as §4
row,SMILES,Activity [mg/kg]
1,O=C1C2CCCCC2C(=O)N1Nc1ccccc1 (stereo not given),300
2,CC1(C)CC(=O)N(Nc2ccc(Cl)cc2Cl)C1=O,100
3,CCC1(C)CC(=O)NC1=O (stereo not given) [ETHOSUXIMIDE],100
4,CCC1(C)CC(=O)N(Nc2ccc(Br)cc2)C1=O (stereo not given),300
5,CCCC1(C)CC(=O)N(Nc2ccc(Cl)cc2Cl)C1=O (stereo not given),100

# System: Rattus norvegicus
# Experiment: Anticonvulsant activity in Sprague-Dawley rat assessed as protection against seizure at 50 mg/kg, po after 0.5 hr by subcutaneous pentylenetetrazole test
# Assay type: functional
# Settings: not given
# Method in brief: as §3
row,SMILES,Activity
1,O=C1C2CCCCC2C(=O)N1Nc1ccccc1 (stereo not given),inactive
2,CC1(C)CC(=O)N(Nc2ccc(Cl)cc2Cl)C1=O,inactive
3,CCC1(C)CC(=O)N(Nc2cccc(Cl)c2)C1=O (stereo not given),inactive
4,CCCC1(C)CC(=O)N(Nc2ccc(Cl)cc2Cl)C1=O (stereo not given),50%

# System: Mus musculus
# Experiment: Anticonvulsant activity in ip dosed CF1 albino mouse assessed as inhibition of maximal electroshock-induced electrical stimulus after 0.5 hr
# Assay type: functional
# Settings: not given
# Method in brief: as §4
row,SMILES,Activity [mg/kg]
1,O=C1C2CCCCC2C(=O)N1Nc1ccccc1 (stereo not given),300
2,CCC1(C)CC(=O)N(Nc2ccc(Br)cc2)C1=O (stereo not given),300
3,CCC1(C)CC(=O)N(Nc2cccc(Cl)c2)C1=O (stereo not given),300

# System: Rattus norvegicus
# Experiment: Anticonvulsant activity in Sprague-Dawley rat assessed as protection against seizure at 50 mg/kg, po after 4 hrs by subcutaneous pentylenetetrazole test
# Assay type: functional
# Settings: not given
# Method in brief: as §3
row,SMILES,Activity
1,O=C1C2CCCCC2C(=O)N1Nc1ccccc1 (stereo not given),inactive
2,CCC1(C)CC(=O)NC1=O (stereo not given) [ETHOSUXIMIDE],inactive
3,CCCC1(C)CC(=O)N(Nc2ccc(Cl)cc2Cl)C1=O (stereo not given),25%

# System: Mus musculus
# Experiment: Anticonvulsant activity in ip dosed CF1 albino mouse assessed as inhibition of subcutaneous pentylenetetrazole-induced electrical stimulus after 4 hrs
# Assay type: functional
# Settings: not given
# Method in brief: as §4
row,SMILES,Activity [mg/kg]
1,CCC1(C)CC(=O)NC1=O (stereo not given) [ETHOSUXIMIDE],300
2,CCC1(C)CC(=O)N(Nc2ccc(Br)cc2)C1=O (stereo not given),100

# System: Rattus norvegicus
# Experiment: Anticonvulsant activity in Sprague-Dawley rat assessed as protection against seizure rat at 50 mg/kg, po after 0.25 hr by subcutaneous pentylenetetrazole test
# Assay type: functional
# Settings: not given
# Method in brief: as §3
row,SMILES,Activity
1,O=C1C2CCCCC2C(=O)N1Nc1ccccc1 (stereo not given),25%
2,CCC1(C)CC(=O)NC1=O (stereo not given) [ETHOSUXIMIDE],inactive
3,CCCC1(C)CC(=O)N(Nc2ccc(Cl)cc2Cl)C1=O (stereo not given),25%

# System: Rattus norvegicus
# Experiment: Anticonvulsant activity in Sprague-Dawley rat assessed as protection against seizure at 30 mg/kg, po after 0.5 hr by maximal electroshock test
# Assay type: functional
# Settings: not given
# Method in brief: as §2
row,SMILES,Activity
1,O=C1C2CCCCC2C(=O)N1Nc1ccccc1 (stereo not given),25%
2,CC1(C)CC(=O)N(Nc2ccc(Cl)cc2Cl)C1=O,inactive
3,CCC1(C)CC(=O)N(Nc2ccc(Br)cc2)C1=O (stereo not given),50%

# System: Mus musculus
# Experiment: Anticonvulsant activity in ip dosed CF1 albino mouse assessed as inhibition of maximal electroshock-induced electrical stimulus at 300 mg/kg after 0.5 hr
# Assay type: functional, organism-based
# Parameters: dose 300 mg/kg
# Settings: not given
# Method in brief: as §4
row,SMILES,Activity
1,CCC1(C)CC(=O)NC1=O (stereo not given) [ETHOSUXIMIDE],inactive
2,CCCC1(C)CC(=O)N(Nc2ccc(Cl)cc2Cl)C1=O (stereo not given),inactive
